The source made the active and inactive calls. The rule behind the calls is not given here.
Experiments:
[1] = test system: PC-9/ER; experiment: Antiproliferative activity against human PC-9/ER cells assessed as inhibition of cell growth upto 10 uM incubated for 48 hrs by MTT assay; format: functional, cell-based
How it was run: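 PC9/ER cells (made resistant by 3 months in Erlotinib, 0.5–2 μM, RPMI-1640 with 10% FBS) seeded at 8 × 10^4 cells/ml, left overnight, then exposed to 5 or 10 μM inhibitor (DMSO control) for 48 h. MTT (2.5 mg/ml stock) was added for 4 h at 37 °C, formazan dissolved in DMSO, OD read at 570 nm.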

[2] = test system: PC-9/ER; experiment: Induction of apoptosis in human PC-9/ER cells assessed as viable cells at 10 uM for 48 hrs by annexin V/PI staining based flow cytometric analysis (reference value: 94.2%); format: functional; conditions: read-out: Activity
[3] = test system: PC-9/ER; experiment: Induction of apoptosis in human PC-9/ER cells assessed as early apoptotic cells at 10 uM for 48 hrs by annexin V/PI staining based flow cytometric analysis (reference value: 1.9%); format: functional
[4] = test system: PC-9/ER; experiment: Induction of apoptosis in human PC-9/ER cells assessed as late apoptotic cells at 10 uM for 48 hrs by annexin V/PI staining based flow cytometric analysis (reference value: 3.8%); format: functional
[5] = test system: PC-9/ER; experiment: Induction of apoptosis in human PC-9/ER cells assessed as necrotic cells at 10 uM for 48 hrs by annexin V/PI staining based flow cytometric analysis (reference value: 0.1%); format: functional
[6] = test system: HCC827ER; experiment: Induction of apoptosis in human HCC827ER cells assessed as viable cells at 10 uM for 48 hrs by annexin V/PI staining based flow cytometric analysis (reference value: 94.4%); format: functional; conditions: read-out: Activity
[7] = test system: HCC827ER; experiment: Induction of apoptosis in human HCC827ER cells assessed as early apoptotic cells at 10 uM for 48 hrs by annexin V/PI staining based flow cytometric analysis (reference value: 1.8%); format: functional
[8] = test system: HCC827ER; experiment: Induction of apoptosis in human HCC827ER cells assessed as late apoptotic cells at 10 uM for 48 hrs by annexin V/PI staining based flow cytometric analysis (reference value: 3.5%); format: functional
[9] = test system: HCC827ER; experiment: Induction of apoptosis in human HCC827ER cells assessed as necrotic cells at 10 uM for 48 hrs by annexin V/PI staining based flow cytometric analysis (reference value: 0.3%); format: functional
[10] = test system: HCC827ER; experiment: Induction of apoptosis in human HCC827ER cells assessed as increased cleaved-PARP expression at 10 uM measured by Western blot analysis; format: functional, cell-based
How it was run: (§1)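 Resistant PC9/ER and HCC827/ER cells treated with 10 μM epigenetic inhibitor (DMSO control). Cleaved PARP detected by western blot on 10–15% SDS-PAGE with ECL, normalized to β-actin.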

[11] = test system: PC-9/ER; experiment: Induction of apoptosis in human PC-9/ER cells assessed as increased cleaved-PARP expression at 10 uM measured by Western blot analysis; format: functional, cell-based; how it was run: as §1
[12] = test system: PC-9/ER; experiment: Antitumor activity against human PC-9/ER cells xenografted in SCID mouse assessed as inhibition of tumor growth at 2.5 mg/kg, ip bid for 3 weeks; format: functional, organism-based
How it was run: (§2)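 Male SCID mice, 7–8 weeks old, injected s.c. in the right flank with 5 × 10^6 PC9/ER cells in PBS. At an average tumor volume of 50 mm3, randomized into groups of n = 6: saline, UNC0642 2.5 mg/kg bid i.p., Erlotinib 12.5 mg/kg/day i.p., or both. Tumor volume tracked and body weight recorded; tumors weighed after sacrifice at 3 weeks.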

[13] = test system: PC-9/ER; experiment: Antitumor activity against human PC-9/ER cells xenografted in SCID mouse assessed as reduction of tumor weight at 2.5 mg/kg, ip bid for 3 weeks relative to control; format: functional; parameters: scale not given: the % may be the effect or the level left; how it was run: as §2
[14] = test system: PC-9/ER; experiment: Antitumor activity against human PC-9/ER cells xenografted in SCID mouse assessed as reduction of tumor weight at 2.5 mg/kg, ip bid for 3 weeks in presence of erlotinib relative to control; format: functional; parameters: scale not given: the % may be the effect or the level left; how it was run: as §2
[15] = test system: Mus musculus; experiment: In vivo inhibition of AKT phosphorylation in human PC-9/ER cells xenografted SCID mouse assessed as reduction of H3K9Me2 expression at 2.5 mg/kg, ip bid for 3 weeks; format: functional, organism-based
How it was run: (§3)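 Tumors were excised after 3 weeks from PC9/ER xenografts in SCID mice dosed with UNC0642 (2.5 mg/kg bid i.p.) with or without Erlotinib (12.5 mg/kg/day i.p.), saline as control. Tissue lysates were run on western blot for H3K9Me2, PTEN, p-AKT and AKT, normalized to β-actin or Histone3.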

[16] = test system: Mus musculus; experiment: In vivo inhibition of AKT phosphorylation in human PC-9/ER cells xenografted SCID mouse assessed as increase in PTEN expression at 2.5 mg/kg, ip bid for 3 weeks; format: functional, organism-based; how it was run: as §3
[17] = Upregulation of PTEN mRNA expression level in human PC-9/ER cells assessed as increase in fold change at 10 uM by Western blot analysis; format: functional; conditions: in the assay text read “real-time RT-PCR” for “Western blot analysis”
How it was run: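 PC9/ER cells were treated with 10 μM UNC0638 or transfected with 20 nM EHMT2 siRNA, with DMSO or scramble siRNA as controls. Total RNA was extracted, reverse transcribed, and PTEN mRNA measured by SYBR Green real-time RT-PCR, normalized to GAPDH and expressed as fold change versus control. PTEN protein was checked separately by western blot against β-actin.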

| Structure (SMILES) | Activity [1] | viability at 10 µM [2] [%] | Activity [3] [%] | Activity [4] [%] | Activity [5] [%] | viability at 10 µM [6] [%] | Activity [7] [%] | Activity [8] [%] | Activity [9] [%] | Activity [10] | Activity [11] | further results |
| --- | --- | --- | --- | --- | --- | --- | --- | --- | --- | --- | --- | --- |
| Cc1sc2c(c1C)C(c1ccc(Cl)cc1)=N[C@@H](CC(=O)OC(C)(C)C)c1nnc(C)n1-2 | Active | 89.8 | 4.8 | 5.2 | 0.2 | 63.4 | 26.4 | 10 | 0.2 |  |  |  |
| COc1cc2nc(N3CCCC3)nc(NCCCCCN3CCCC3)c2cc1OC |  |  |  |  |  |  |  |  |  | inactive | inactive |  |
| CC[C@H](C)n1cc(C)c2c(C(=O)NCc3c(C)cc(C)[nH]c3=O)cc(-c3ccc(N4CCNCC4)nc3)cc21 | Active |  |  |  |  |  |  |  |  | Active | Active |  |
| CC(C)N(C[C@H]1O[C@@H](n2cnc3c(N)ncnc32)[C@H](O)[C@@H]1O)[C@H]1C[C@@H](CCc2nc3cc(C(C)(C)C)ccc3[nH]2)C1 |  |  |  |  |  |  |  |  |  | inactive | inactive |  |
| Nc1ncn([C@@H]2O[C@H](CO)[C@@H](O)[C@H]2O)c(=O)n1 | Active |  |  |  |  |  |  |  |  | Active | Active |  |
| COc1cc2c(NC3CCN(C(C)C)CC3)nc(N3CCC(F)(F)CC3)nc2cc1OCCCN1CCCC1 |  |  |  |  |  |  |  |  |  |  |  | Activity [12]: Active; Activity [13]: 37.2%; Activity [14]: 68.2%; inhibition [15]: Active; inhibition [16]: Active |
| COc1cc2c(NC3CCN(C(C)C)CC3)nc(C3CCCCC3)nc2cc1OCCCN1CCCC1 | Active | 38.5 | 40.8 | 20.5 | 0.2 | 41.9 | 43.1 | 15 | 0 | Active | Active | fold change (FC) [17]: 2.5 |
| O=C(O)CCNc1cc(N2CCc3ccccc3CC2)nc(-c2ccccn2)n1 |  |  |  |  |  |  |  |  |  | inactive | inactive |  |
| O=C(/C=C/c1cccc(S(=O)(=O)Nc2ccccc2)c1)NO [BELINOSTAT] | Active | 75.8 | 12.8 | 10.5 | 0.9 | 82.3 | 9.4 | 7 | 1.3 |  |  |  |
| Cc1cn(CCN2CCN(c3ccccc3-c3cc(C#N)cc(C(=O)NCCCN4CCCC4)c3)CC2)c2ccccc12 |  |  |  |  |  |  |  |  |  | inactive | inactive |  |

— ChEMBL document CHEMBL5712896, “Targeting EHMT2 reverses EGFR-TKI resistance in NSCLC by epigenetically regulating the PTEN/AKT signaling pathway” (2018)
